Experimental data: ChEMBL document CHEMBL5696442, “Discovery of type II inhibitors of TGFβ-activated kinase 1 (TAK1) and mitogen-activated protein kinase kinase kinase kinase 2 (MAP4K2)” (J Med Chem, 2015)

Tests used:
[1] = molecular target: Tyrosine-protein kinase CSK (Homo sapiens, UniProt P41240); test: Inhibition of CSK ACT labeling site harbouring VSDFGLTKEASSTQDTGKLPVK in human Huh-7 cell lysate at 1 uM by KiNativ Profiling analysis relative to control; format: subcellular
[2] = molecular target: TRAF2 and NCK-interacting protein kinase (Homo sapiens) (UniProt Q9UKE5); test: Inhibition of ZC2 Lys2 labeling site in human A-375 cells at 0.5 uM by KiNativ Profiling analysis relative to control; format: cell-based
[3] = molecular target: Serine/threonine-protein kinase 10 (Homo sapiens) (UniProt O94804); test: Inhibition of LOK Lys1 labeling site harbouring ETGALAAAKVIETK in human A-375 cells at 0.05 uM by KiNativ Profiling analysis relative to control; format: cell-based
[4] = molecular target: T1, Mitogen-activated protein kinase kinase kinase kinase 4 (Homo sapiens, UniProt O95819); test: Inhibition of ZC1/HGK (unknown origin) Lys1 labeling site by KiNativ Profiling analysis
[5] = molecular target: 5'-AMP-activated protein kinase catalytic subunit alpha-1 (Homo sapiens) (UniProt Q13131); test: Inhibition of AMPKa1 Lys1 labeling site in human A-375 cells at 0.05 uM by KiNativ Profiling analysis relative to control; format: cell-based
[6] = molecular target: 5'-AMP-activated protein kinase catalytic subunit alpha-1 (Homo sapiens) (UniProt Q13131); test: Inhibition of AMPKa1 Lys1 labeling site in human A-375 cells at 5 uM by KiNativ Profiling analysis relative to control; format: cell-based
In short: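 Live A375 melanoma cells were treated with compound at 5 or 0.5 μM, then lysed. The lysates were labeled with a lysine-reactive ATP or ADP-biotin probe. Kinase protection from probe labeling was measured by KiNativ.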

[7] = molecular target: eIF-2-alpha kinase GCN2 (Homo sapiens) (UniProt Q9P2K8); test: Inhibition of GCN2 domain2 Lys1 labeling site in human A-375 cells at 0.5 uM by KiNativ Profiling analysis relative to control; format: cell-based
[8] = molecular target: T2, Serine/threonine-protein kinase NLK (Homo sapiens) (UniProt Q9UBE8); test: Inhibition of NLK Lys2 labeling site in human A-375 cells at 5 uM by KiNativ Profiling analysis relative to control; format: cell-based
T2 sequence (whole entry): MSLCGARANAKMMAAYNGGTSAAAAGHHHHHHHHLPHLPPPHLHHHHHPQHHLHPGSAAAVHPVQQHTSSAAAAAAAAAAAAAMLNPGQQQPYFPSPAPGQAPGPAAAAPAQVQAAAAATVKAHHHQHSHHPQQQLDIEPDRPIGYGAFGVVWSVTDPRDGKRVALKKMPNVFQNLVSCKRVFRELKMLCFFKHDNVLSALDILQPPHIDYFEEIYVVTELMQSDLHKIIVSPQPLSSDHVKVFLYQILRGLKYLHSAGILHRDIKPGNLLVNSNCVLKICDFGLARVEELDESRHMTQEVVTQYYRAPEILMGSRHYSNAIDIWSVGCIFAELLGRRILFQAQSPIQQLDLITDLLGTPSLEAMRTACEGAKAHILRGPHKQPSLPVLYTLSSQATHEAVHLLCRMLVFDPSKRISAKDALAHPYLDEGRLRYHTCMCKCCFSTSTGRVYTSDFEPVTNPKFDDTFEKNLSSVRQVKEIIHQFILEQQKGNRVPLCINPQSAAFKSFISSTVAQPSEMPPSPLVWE

[9] = molecular target: T1, Mitogen-activated protein kinase kinase kinase kinase 4; test: Inhibition of ZC1/HGK Lys1 labeling site in human A-375 cells at 0.05 uM by KiNativ Profiling analysis relative to control; format: cell-based
[10] = Inhibition of p70S6K ATP Loop labeling site harbouring GGYGKVFQVR in human A-375 cells at 5 uM by KiNativ Profiling analysis relative to control; conditions: condition cancer
[11] = molecular target: T3, Mixed lineage kinase domain-like protein (Homo sapiens) (UniProt Q8NB16); test: Inhibition of MLKL Lys1 labeling site in human A-375 cells at 0.5 uM by KiNativ Profiling analysis relative to control; format: cell-based
T3 sequence (whole entry): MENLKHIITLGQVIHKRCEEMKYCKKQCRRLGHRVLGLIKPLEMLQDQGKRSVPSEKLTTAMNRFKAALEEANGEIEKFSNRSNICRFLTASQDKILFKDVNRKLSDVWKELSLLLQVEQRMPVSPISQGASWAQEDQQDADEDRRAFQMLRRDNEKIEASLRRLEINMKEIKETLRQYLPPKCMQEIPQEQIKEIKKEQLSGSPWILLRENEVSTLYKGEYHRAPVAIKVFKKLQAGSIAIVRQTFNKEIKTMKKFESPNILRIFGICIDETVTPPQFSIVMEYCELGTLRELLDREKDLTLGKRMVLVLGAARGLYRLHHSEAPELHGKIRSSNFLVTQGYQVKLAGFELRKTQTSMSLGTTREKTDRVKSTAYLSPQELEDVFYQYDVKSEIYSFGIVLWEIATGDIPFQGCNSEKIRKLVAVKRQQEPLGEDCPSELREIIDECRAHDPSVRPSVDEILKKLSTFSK

[12] = molecular target: Serine/threonine-protein kinase/endoribonuclease IRE1 (Homo sapiens) (UniProt O75460); test: Inhibition of IRE1 Lys2 labeling site in human A-375 cells at 0.5 uM by KiNativ Profiling analysis relative to control; format: cell-based
[13] = molecular target: T4, Mitogen-activated protein kinase 12 (Homo sapiens) (UniProt P53778); test: Inhibition of p38 gamma Lys2 labeling site in human A-375 cells at 5 uM by KiNativ Profiling analysis relative to control; format: cell-based
T4 sequence (whole entry): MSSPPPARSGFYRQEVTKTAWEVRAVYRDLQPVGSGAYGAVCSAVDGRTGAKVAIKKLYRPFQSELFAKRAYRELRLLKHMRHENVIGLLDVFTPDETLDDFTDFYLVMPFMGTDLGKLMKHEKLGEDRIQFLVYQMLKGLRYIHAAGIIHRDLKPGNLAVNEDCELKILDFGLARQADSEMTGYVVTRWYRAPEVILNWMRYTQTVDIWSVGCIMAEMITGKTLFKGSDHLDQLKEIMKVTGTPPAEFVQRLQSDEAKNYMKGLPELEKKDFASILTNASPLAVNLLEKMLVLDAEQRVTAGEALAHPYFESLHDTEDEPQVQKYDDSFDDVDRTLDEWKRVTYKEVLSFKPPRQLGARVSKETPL

[14] = molecular target: Proto-oncogene tyrosine-protein kinase Src (Homo sapiens, UniProt P12931); test: Inhibition of SRC (unknown origin) Lys1 labeling site by KiNativ Profiling analysis
[15] = molecular target: Serine/threonine-protein kinase WNK1 (Homo sapiens) (UniProt Q9H4A3); test: Inhibition of Wnk1 ACT labeling site in human A-375 cells at 0.5 uM by KiNativ Profiling analysis relative to control; format: cell-based

Chain of 5'-AMP-activated protein kinase catalytic subunit alpha-1 (Homo sapiens) (Q13131 whole entry, looked up): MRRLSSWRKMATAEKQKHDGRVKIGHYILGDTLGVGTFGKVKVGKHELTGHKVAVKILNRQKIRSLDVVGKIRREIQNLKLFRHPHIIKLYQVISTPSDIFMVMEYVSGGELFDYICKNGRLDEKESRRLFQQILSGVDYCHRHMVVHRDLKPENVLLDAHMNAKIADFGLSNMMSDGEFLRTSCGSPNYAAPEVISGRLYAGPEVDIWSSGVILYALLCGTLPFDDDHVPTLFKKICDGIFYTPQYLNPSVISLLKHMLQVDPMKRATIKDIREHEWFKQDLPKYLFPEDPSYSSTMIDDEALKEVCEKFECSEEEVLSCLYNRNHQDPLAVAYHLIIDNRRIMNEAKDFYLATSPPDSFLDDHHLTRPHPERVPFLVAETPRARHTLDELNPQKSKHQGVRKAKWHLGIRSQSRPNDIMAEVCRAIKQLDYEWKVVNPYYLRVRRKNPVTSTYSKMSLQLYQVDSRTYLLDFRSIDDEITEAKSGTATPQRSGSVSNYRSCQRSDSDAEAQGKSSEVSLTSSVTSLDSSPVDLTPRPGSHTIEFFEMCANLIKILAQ
Chain of eIF-2-alpha kinase GCN2 (Homo sapiens) (Q9P2K8 whole entry, the tested form may be a part): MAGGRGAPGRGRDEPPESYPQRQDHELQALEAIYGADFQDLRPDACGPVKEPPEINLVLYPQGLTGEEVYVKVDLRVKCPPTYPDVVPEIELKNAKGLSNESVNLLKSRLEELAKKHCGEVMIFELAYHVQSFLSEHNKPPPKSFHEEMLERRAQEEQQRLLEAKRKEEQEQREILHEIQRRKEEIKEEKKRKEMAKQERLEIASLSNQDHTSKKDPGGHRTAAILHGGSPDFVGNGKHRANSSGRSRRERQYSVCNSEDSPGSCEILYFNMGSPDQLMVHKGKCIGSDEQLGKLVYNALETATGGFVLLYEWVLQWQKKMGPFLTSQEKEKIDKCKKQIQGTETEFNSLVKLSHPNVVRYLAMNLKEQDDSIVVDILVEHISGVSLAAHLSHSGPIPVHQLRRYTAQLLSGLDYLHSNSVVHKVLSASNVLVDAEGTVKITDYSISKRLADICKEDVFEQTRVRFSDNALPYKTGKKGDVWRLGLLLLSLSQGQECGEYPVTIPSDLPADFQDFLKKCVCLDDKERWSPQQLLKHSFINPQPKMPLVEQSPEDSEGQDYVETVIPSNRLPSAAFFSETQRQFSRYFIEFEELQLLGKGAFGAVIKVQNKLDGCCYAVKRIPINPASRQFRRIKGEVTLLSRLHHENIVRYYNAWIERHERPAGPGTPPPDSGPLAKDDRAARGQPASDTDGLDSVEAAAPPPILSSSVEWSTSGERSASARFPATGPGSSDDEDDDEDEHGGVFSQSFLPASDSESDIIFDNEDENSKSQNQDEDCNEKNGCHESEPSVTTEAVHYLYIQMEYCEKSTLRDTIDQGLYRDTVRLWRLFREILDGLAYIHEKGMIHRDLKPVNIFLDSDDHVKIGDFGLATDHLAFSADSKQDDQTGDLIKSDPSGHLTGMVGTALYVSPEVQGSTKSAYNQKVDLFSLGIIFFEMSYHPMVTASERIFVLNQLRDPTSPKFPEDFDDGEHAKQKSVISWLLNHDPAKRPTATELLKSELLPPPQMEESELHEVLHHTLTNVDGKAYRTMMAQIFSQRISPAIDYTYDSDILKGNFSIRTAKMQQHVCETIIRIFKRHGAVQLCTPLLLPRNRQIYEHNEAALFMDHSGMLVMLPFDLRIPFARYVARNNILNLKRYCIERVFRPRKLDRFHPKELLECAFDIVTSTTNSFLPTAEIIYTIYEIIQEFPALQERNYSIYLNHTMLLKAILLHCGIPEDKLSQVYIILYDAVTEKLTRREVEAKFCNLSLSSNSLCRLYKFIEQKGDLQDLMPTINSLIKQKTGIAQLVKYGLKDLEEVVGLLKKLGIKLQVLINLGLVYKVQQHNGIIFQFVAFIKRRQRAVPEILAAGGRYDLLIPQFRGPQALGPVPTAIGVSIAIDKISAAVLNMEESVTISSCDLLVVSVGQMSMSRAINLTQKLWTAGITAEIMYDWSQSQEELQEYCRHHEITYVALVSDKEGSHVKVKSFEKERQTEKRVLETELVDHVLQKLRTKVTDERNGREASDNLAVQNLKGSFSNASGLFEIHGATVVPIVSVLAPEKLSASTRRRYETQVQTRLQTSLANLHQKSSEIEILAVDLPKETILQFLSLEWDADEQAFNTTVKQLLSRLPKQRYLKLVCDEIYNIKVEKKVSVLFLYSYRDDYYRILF
Chain of Serine/threonine-protein kinase/endoribonuclease IRE1 (Homo sapiens) (O75460 19-977 limits assumed): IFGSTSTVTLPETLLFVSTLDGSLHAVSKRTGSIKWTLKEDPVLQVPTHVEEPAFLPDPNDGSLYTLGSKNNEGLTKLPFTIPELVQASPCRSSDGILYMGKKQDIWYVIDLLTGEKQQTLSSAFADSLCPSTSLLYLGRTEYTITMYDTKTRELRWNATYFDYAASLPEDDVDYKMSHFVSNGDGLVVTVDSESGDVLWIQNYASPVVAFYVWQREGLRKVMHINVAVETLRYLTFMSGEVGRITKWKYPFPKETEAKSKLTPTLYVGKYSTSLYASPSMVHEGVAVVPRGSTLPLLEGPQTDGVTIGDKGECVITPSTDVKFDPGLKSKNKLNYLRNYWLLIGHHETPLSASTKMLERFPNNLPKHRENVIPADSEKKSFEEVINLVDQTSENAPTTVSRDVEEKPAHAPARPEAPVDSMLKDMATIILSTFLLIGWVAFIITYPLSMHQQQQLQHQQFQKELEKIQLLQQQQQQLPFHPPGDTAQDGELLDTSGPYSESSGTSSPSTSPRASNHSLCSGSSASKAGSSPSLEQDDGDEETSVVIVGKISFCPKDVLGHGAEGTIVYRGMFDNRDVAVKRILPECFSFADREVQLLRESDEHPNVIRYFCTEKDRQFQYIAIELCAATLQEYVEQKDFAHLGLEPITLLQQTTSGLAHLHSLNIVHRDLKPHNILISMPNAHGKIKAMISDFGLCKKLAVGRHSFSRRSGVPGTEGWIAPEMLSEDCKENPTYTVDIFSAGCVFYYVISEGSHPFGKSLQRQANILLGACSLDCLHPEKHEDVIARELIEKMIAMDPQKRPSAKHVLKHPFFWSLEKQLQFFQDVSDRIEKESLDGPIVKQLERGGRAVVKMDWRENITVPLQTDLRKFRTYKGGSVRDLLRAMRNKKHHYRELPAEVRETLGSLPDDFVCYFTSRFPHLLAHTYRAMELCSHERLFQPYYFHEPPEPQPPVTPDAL
Chain of Serine/threonine-protein kinase 10 (Homo sapiens) (O94804 whole entry, looked up): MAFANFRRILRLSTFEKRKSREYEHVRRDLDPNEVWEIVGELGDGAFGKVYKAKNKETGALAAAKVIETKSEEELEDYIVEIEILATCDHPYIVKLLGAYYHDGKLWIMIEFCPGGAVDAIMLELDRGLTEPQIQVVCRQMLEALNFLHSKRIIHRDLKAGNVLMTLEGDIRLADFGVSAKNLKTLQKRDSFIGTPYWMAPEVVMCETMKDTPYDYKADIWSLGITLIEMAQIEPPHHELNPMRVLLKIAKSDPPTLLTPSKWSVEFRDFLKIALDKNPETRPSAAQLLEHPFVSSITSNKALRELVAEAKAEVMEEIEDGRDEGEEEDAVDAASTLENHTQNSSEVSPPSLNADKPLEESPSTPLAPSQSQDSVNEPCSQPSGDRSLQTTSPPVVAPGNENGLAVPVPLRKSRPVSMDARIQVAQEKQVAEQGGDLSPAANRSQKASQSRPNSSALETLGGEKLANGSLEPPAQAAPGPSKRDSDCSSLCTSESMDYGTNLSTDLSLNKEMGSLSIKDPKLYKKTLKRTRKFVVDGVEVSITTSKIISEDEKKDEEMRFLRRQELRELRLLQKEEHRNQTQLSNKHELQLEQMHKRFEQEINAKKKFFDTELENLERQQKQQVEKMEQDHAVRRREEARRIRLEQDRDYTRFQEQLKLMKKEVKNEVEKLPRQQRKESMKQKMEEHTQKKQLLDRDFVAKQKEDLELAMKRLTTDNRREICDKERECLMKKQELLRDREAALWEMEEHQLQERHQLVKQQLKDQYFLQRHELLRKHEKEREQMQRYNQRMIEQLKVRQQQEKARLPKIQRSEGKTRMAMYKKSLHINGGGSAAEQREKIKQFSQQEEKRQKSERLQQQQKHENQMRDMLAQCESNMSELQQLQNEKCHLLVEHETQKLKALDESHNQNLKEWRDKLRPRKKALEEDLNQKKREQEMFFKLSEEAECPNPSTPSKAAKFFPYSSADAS
Chain of Proto-oncogene tyrosine-protein kinase Src (P12931 2-536 limits assumed): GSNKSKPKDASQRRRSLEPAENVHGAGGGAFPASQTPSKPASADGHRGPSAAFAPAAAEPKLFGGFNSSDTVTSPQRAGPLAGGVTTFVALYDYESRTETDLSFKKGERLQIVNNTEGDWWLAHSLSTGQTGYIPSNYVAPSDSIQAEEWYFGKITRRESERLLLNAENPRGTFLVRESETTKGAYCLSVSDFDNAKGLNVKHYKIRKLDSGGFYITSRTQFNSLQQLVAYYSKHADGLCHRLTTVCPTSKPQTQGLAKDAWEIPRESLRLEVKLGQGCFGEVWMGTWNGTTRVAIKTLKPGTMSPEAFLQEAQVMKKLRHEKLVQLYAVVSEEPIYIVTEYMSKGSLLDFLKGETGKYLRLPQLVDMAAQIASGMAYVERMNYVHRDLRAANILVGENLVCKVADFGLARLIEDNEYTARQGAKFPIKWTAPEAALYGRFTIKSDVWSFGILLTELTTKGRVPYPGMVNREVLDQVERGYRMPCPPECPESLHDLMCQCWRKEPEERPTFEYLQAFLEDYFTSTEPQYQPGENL

In the case of `CNc1cc(Oc2cc(C(=O)Nc3cc(N4CCN(C)CC4)cc(C(F)(F)F)c3)ccc2C)ncn1`, the inhibition [1] is reported as 7.9%.

Work on `CCN1CCN(Cc2ccc(NC(=O)c3ccc(C)c(/C=C/c4cnc5[nH]ccc5c4OC)c3)cc2C(F)(F)F)CC1` yielded an inhibition [2] of 48.1%, an inhibition [3] of 39.6% and an IC50 [4] of 9750 nM. The inhibition [5] was 7.4%, the inhibition [6] was 37% and the inhibition [7] was 40.4%. The inhibition [8] was 66.6%, the inhibition [9] was 43.4% and the inhibition at 5 µM [10] was -8%. The inhibition [11] was 20.1%, the inhibition [12] was -9.6% and the inhibition [13] was 52.7%. It also gave an IC50 [14] of 204 nM and an inhibition [15] of 6.9%.

Work on `CNc1cc(Oc2cc(C(=O)Nc3cc(-n4cnc(C)c4)cc(C(F)(F)F)c3)ccc2C)ncn1` yielded an inhibition [1] of 0.3%.

In the case of `CCN1CCN(Cc2ccc(NC(=O)c3ccc(C)c(Oc4ccnc5[nH]ccc45)c3)cc2C(F)(F)F)CC1`, the inhibition [2] is reported as 70.8%, the inhibition [3] is reported as 40.5% and the IC50 [4] is reported as 3250 nM. The inhibition [5] was 13.4%, the inhibition [6] was 11.6% and the inhibition [7] was -10%. It also gave an inhibition [8] of 18.9%, an inhibition [9] of 42.1% and an inhibition at 5 µM [10] of 14.7%. For the same compound, the inhibition [11] was 7.8%, the inhibition [12] was 4.5% and the inhibition [13] was greater than 94%. It also gave an IC50 [14] of 113 nM and an inhibition [15] of 3.9%.
